In ChEMBL document CHEMBL1949626, “Ultrasound-assisted bismuth nitrate-induced green synthesis of novel pyrrole derivatives and their biological evaluation as anticancer agents” (Eur J Med Chem, 2012):
Activity calls are given as the source filed them. The calls are words filed in the database; no cut-off is given here.

Experiments:
[1] = test system: HepG2; assay: Cytotoxicity against human HepG2 cells after 48 hrs by sulforhodamine B assay; assay type: functional, cell-based; details: HepG2, 48 h
Summary of the method: (§1)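 Cells seeded at 5000/well, incubated overnight at 37 °C, then exposed 48 h to 0.1 µM-100 µM compound from DMSO stock (final DMSO ≤0.25%); 0.25% DMSO vehicle and 10 μM doxorubicin controls. Fixed, stained with sulforhodamine B, absorbance normalized to untreated cells; 4-parameter logistic fit gives IC50, mean ± SD of two independent assays.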

[2] = Cytotoxicity against […] cells after 48 hrs by sulforhodamine B assay; assay type: functional, cell-based; details: Hepa1-6, 48 h; summary of the method: as §1
[3] = test system: Caco-2; assay: Cytotoxicity against human Caco2 cells after 48 hrs by sulforhodamine B assay; assay type: functional, cell-based; details: Caco-2, 48 h; summary of the method: as §1
[4] = test system: HT-29; assay: Cytotoxicity against human HT-29 cells after 48 hrs by sulforhodamine B assay; assay type: functional, cell-based; details: HT-29, 48 h; summary of the method: as §1
[5] = test system: HeLa; assay: Cytotoxicity against human HeLa cells after 48 hrs by sulforhodamine B assay; assay type: functional, cell-based; summary of the method: as §1
[6] = test system: NIH3T3; assay: Cytotoxicity against […] cells after 48 hrs by sulforhodamine B assay; assay type: functional, cell-based; details: Mus musculus, NIH3T3, 48 h; summary of the method: as §1
[7] = test system: Hepa1-6; assay: Cytotoxicity against […] cells at 2.5 to 5 uM after 48 hrs by MTS assay; assay type: functional, cell-based
Summary of the method: (§2)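 Fresh CD-1 mouse hepatocytes (Williams' E medium) or Hepa1-6 (DMEM, 10% FBS), plated, incubated overnight at 37 °C; media refreshed, then 0.5, 2.5, 5 and 10 μM compound for 48 h. MTS reagent added for 4 h at 37 °C, 5% CO2; A490 normalized to untreated cells. Two independent experiments in duplicate, mean ± SD.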

[8] = test system: Hepatocyte; assay: Cytotoxicity against CD1 mouse hepatocytes at 10 uM after 48 hrs by MTS assay; assay type: cell-based; summary of the method: as §2
[9] = test system: HepG2; assay: Cytotoxicity against human HepG2 cells at 2 times IC50 after 24 hrs by sulforhodamine B assay; assay type: functional
Summary of the method: (§3)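 HepG2 seeded at 5000 cells/well and treated at twice each compound's calculated IC50 for 24, 48 or 72 h. Cells fixed and viability read by SRB absorbance, normalized to untreated. Three independent experiments run in duplicate; mean ± SD.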

[10] = test system: HepG2; assay: Cytotoxicity against human HepG2 cells at 2 times IC50 after 48 hrs by sulforhodamine B assay; assay type: functional; summary of the method: as §3
[11] = test system: HepG2; assay: Cytotoxicity against human HepG2 cells at 2 times IC50 after 72 hrs by sulforhodamine B assay; assay type: functional; summary of the method: as §3
[12] = test system: HepG2; assay: Inhibition of anchorage-independent growth of human HepG2 cells at 25 uM after 7 days by soft agar colony formation assay; assay type: functional; details: HepG2, 168 h, read-out: GI
Summary of the method: (§4)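 HepG2 at 5000 cells/well in top soft agar, exposed to compound for 7 days with compound and fresh medium replaced once on day 4. Agar solubilized on day 7 and cells quantified by fluorescence (485–520 nm filters). Duplicate wells per dose, SD shown.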

[13] = test system: HepG2; assay: Inhibition of anchorage-independent growth of human HepG2 cells at 12.5 uM after 7 days by soft agar colony formation assay; assay type: functional; details: HepG2, 168 h, read-out: GI; summary of the method: as §4
[14] = test system: HepG2; assay: Induction of apoptosis in human HepG2 cells assessed as increase in caspase3/7 activity; assay type: functional, cell-based
[15] = test system: HepG2; assay: Induction of apoptosis in human HepG2 cells assessed as increase in DNA fragmentation by TUNEL assay; assay type: functional, cell-based
[16] = Cytotoxicity against mouse Hepa1-6 cells after 48 hrs by sulforhodamine B assay; details: Hepa1-6, 48 h
[17] = Cytotoxicity against mouse Hepa1-6 cells at 50 uM after 48 hrs by sulforhodamine B assay
[18] = test system: Hepa1-6; assay: Cytotoxicity against mouse Hepa1-6 cells at 2.5 to 5 uM after 48 hrs by MTS assay

| Compound | IC50 [1] | IC50 [2] | IC50 [3] | IC50 [4] | IC50 [5] | IC50 [6] | Activity [7] | Activity [8] | Activity [9] | Activity [10] | Activity [11] | inhibition of growth at 25 µM [12] | inhibition of growth at 12.5 µM [13] | Activity [14] | Activity [15] | IC50 [16] | Activity [17] | Activity [18] |
| --- | --- | --- | --- | --- | --- | --- | --- | --- | --- | --- | --- | --- | --- | --- | --- | --- | --- | --- |
| c1ccc2c(c1)ccc1cc(-n3cccc3)ccc12 | 13.4 µM | 3.9 µM | > 50 µM | > 50 µM | > 50 µM | 2.1 µM | Active | Non-toxic | 20% | >50% | >50% | > 60% | > 80% | inactive | inactive |  |  |  |
| c1ccc2c(c1)ccc1c3ccccc3c(-n3cccc3)cc21 | > 50 µM |  | > 50 µM | > 50 µM | > 50 µM | > 50 µM |  |  |  |  |  |  |  |  |  | 0.7 µM | 50% |  |
| c1cc2ccc3ccc(-n4cccc4)c4ccc(c1)c2c34 | > 50 µM |  | > 50 µM | 24.3 µM | 17.7 µM |  |  |  |  |  |  |  |  |  |  |  |  |  |
| c1cnc2c(c1)cc(-n1cccc1)c1cccnc12 | 3 µM |  |  | 4.2 µM | 27.9 µM | 1.9 µM |  | Non-toxic | 20% | >50% | >50% | > 60% | > 80% | inactive | inactive | 3.4 µM |  | Active |
| c1ccn(C23CC4CC(CC(C4)C2)C3)c1 | 38.6 µM |  | > 50 µM | 11.9 µM | 12.9 µM | 24 µM |  |  |  |  |  |  |  |  |  | 19.9 µM |  |  |
